Measured values published in ChEMBL document CHEMBL3046655, “Schiff bases as potential fungicides and nitrification inhibitors” (2009).
Converted amounts (≈) assume the structure as drawn. The source made the active and inactive calls. No cut-off for these calls is given here.

Legend:
Athelia rolfsii = experiment: Fungicidal activity against Athelia rolfsii assessed as fungal growth inhibition at 28 degC by poisoned food technique; format: functional; conditions: Agroathelia rolfsii; for EC50: read-out: ED50 (the source's name)
How it was run: (§1)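 Poisoned-food assay on PDA. A 5 mm plug from the growing edge of a 2-week colony was placed centrally. Plates were held at 28 °C until control growth was nearly complete. Colony diameter was measured; n=4. Inhibition = (C−T)×100/C, Abbott-corrected; ED50 by probit.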

Macrophomina phaseolina = experiment: Fungicidal activity against Rhizoctonia bataticola assessed as fungal growth inhibition at 28 degC by poisoned food technique; format: functional; conditions: for EC50: read-out: ED50 (the source's name); how it was run: as §1

Structure (SMILES)	EC50 (Athelia rolfsii) [µg/mL]	EC50 (Macrophomina phaseolina) [µg/mL]	ED50 (Athelia rolfsii)	ED50 (Macrophomina phaseolina)
Clc1cccc(Cl)c1/C=N/CCCC/N=C/c1c(Cl)cccc1Cl	22.1 (≈ 54.8 µM)	12.4 (≈ 30.9 µM)	–	–
Clc1cccc(Cl)c1/C=N/c1ccco1	78.3 (≈ 326 µM)	45.7 (≈ 190 µM)	–	–
Fc1ccc(/N=C/c2c(Cl)cccc2Cl)cc1	108 (≈ 403 µM)	123 (≈ 459 µM)	–	–
O=[N+]([O-])c1cccc(/C=N/C2CCCCC2/N=C/c2cccc([N+](=O)[O-])c2)c1 (stereo unspecified)	–	–	inactive	inactive
O=[N+]([O-])c1cccc(/C=N/c2ccccc2F)c1	160 (≈ 656 µM)	113 (≈ 462 µM)	–	–
Fc1cccc(/N=C/c2ccc(Cl)cc2Cl)c1	548 (≈ 2040 µM)	600 (≈ 2240 µM)	–	–
CCCCC(O)(Cn1cncn1)c1ccc(Cl)cc1Cl (stereo unspecified) [HEXACONAZOLE]	2.3 (≈ 7.32 µM)	1.7 (≈ 5.41 µM)	–	–
Clc1ccc(/C=N/c2ccco2)c(Cl)c1	35.2 (≈ 147 µM)	23.1 (≈ 96.4 µM)	–	–
Clc1ccc(/C=N/c2cc(Cl)c(Cl)cc2Cl)c(Cl)c1	24.4 (≈ 68.9 µM)	3.05 (≈ 8.63 µM)	–	–
O=[N+]([O-])c1cccc(/C=N/c2ccco2)c1	201 (≈ 930 µM)	17.1 (≈ 79.2 µM)	–	–
O=[N+]([O-])c1cccc(/C=N/c2cccc(F)c2)c1	175 (≈ 718 µM)	180 (≈ 737 µM)	–	–
Clc1ccc(/C=N/CCC/N=C/c2ccc(Cl)cc2Cl)c(Cl)c1	27.1 (≈ 69.9 µM)	17.8 (≈ 45.7 µM)	–	–
Fc1ccccc1/N=C/c1ccc(Cl)cc1Cl	63.4 (≈ 237 µM)	15.6 (≈ 58 µM)	–	–
O=[N+]([O-])c1cccc(/C=N/c2ccc(F)cc2)c1	164 (≈ 672 µM)	190 (≈ 779 µM)	–	–
Fc1cccc(/N=C/c2c(Cl)cccc2Cl)c1	87 (≈ 324 µM)	54 (≈ 201 µM)	–	–
Clc1cccc(Cl)c1/C=N/C1CCCCC1/N=C/c1c(Cl)cccc1Cl (stereo unspecified)	39.5 (≈ 92.3 µM)	124 (≈ 290 µM)	–	–
O=[N+]([O-])c1cccc(/C=N/CCCC/N=C/c2cccc([N+](=O)[O-])c2)c1	–	–	inactive	inactive
Clc1ccc(/C=N/CCCC/N=C/c2ccc(Cl)cc2Cl)c(Cl)c1	179 (≈ 444 µM)	100 (≈ 249 µM)	–	–
O=[N+]([O-])c1cccc(/C=N/c2cc(Cl)c(Cl)cc2Cl)c1	21.7 (≈ 65.9 µM)	6.17 (≈ 18.7 µM)	–	–
Fc1ccccc1/N=C/c1c(Cl)cccc1Cl	45.6 (≈ 170 µM)	45 (≈ 168 µM)	–	–
Clc1ccc(/C=N/C2CCCCC2/N=C/c2ccc(Cl)cc2Cl)c(Cl)c1 (stereo unspecified)	34.2 (≈ 79.9 µM)	18.3 (≈ 42.7 µM)	–	–
Fc1ccc(/N=C/c2ccc(Cl)cc2Cl)cc1	37.4 (≈ 140 µM)	21.8 (≈ 81.4 µM)	–	–
O=[N+]([O-])c1cccc(/C=N/CCC/N=C/c2cccc([N+](=O)[O-])c2)c1	–	–	inactive	inactive
